Compound activity: PubChem, Broad Institute
T cruzi growth-1: T. cruzi proliferation inhibition | T. cruzi beta-gal in NIH3T3, GalScreen luminescence, 90 h | hit rate 5.9% among 77,000 | inhibition, % at 8.34 µM;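 active = mean inhibition above about 93%, with at least 55% of replicates each passing it, limit read from the data, passing the limit was not always enough; inconclusive = only one of those two conditions holds; inactive = neither condition holds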
GASC1 inh: inhibitors of human demethylase GASC-1 KDM4C; hit rate 0.15% among 96,000; AID 720574; GST-KDM4C 2-372, H3K9me3 peptide, LANCE TR-FRET; inhibition, % at 12.5 µM; Q9H3R0;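 active = mean replicate inhibition above about 25%, with at least 55% of replicates also reaching it, limit read from the data, passing the limit was not always enough; inconclusive = only one of those two conditions met; inactive = neither condition met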
Target sequence (Q9H3R0 2-372 limits assumed): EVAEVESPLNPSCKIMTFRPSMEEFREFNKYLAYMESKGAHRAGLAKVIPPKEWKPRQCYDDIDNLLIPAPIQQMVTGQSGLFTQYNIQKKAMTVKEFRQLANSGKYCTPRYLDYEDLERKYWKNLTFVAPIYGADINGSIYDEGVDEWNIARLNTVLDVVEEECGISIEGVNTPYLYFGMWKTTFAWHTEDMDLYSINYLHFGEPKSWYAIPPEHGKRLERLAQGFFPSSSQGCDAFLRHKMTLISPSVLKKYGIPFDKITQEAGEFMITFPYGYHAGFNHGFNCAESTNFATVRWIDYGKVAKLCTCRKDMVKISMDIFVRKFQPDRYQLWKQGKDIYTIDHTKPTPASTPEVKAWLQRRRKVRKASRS
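Material: GST-tagged GASC-1 (JMJD2C) catalytic fragment, aa 2-372 / Quantity: enzyme final amount 10 nM / Medium: HEPES buffer, pH 7.5, plus ascorbate / Doses: one test concentration per compound / Incubation: 30 min reaction, 60 min detection, RT / Measured by: LANCE TR-FRET / Read-out: inhibition from TR-FRET ratio decrease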
IDH1 mut inh: blocks human IDH1 R132H reductase activity | diaphorase/resazurin fluorescence, 60 min | hit rate 0.18% among 70,000 | inhibition, % at 10 µM | O75874; in the data active = inhibition above about 34%; inconclusive = no clear call, values can overlap the other calls; inactive = below about 11%;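 also: 0% = DMSO and 100% = no enzyme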
Pf Dd2 growth: P. falciparum Dd2 growth inhibition | SYBR Green, 72 h; hits give low values | activity change, % at 10 µM | hit rate 2.3% among 94,000; in the data active = activity change below about -80%; inconclusive = no clear call, values can overlap the other calls
T cruzi growth-2: inhibitors of T. cruzi proliferation | shares compounds with T cruzi growth-1 | T. cruzi beta-gal in NIH3T3, GalScreen luminescence, 90 h | inhibition, % at 8.35 µM | hit rate 72% among 5,600 | AID 651739;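 active = mean replicate inhibition above about 95% and at least 55% of replicates individually reaching it, limit read from the data; inconclusive = only one of the two criteria is met; inactive = neither criterion is met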
T cruzi growth-3: inhibitors of T. cruzi proliferation | inhibition, % at 2.09 µM | hit rate 21% among 5,600 | T. cruzi beta-gal in NIH3T3, GalScreen luminescence, 90 h | shares compounds with T cruzi growth-1;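 active = mean inhibition above about 95%, with at least 55% of replicates also reaching it, limit read from the data; inconclusive = meets just one of the two conditions; inactive = meets neither condition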;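 also: plate controls were neutral control median for no effect and positive control median for full effect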
NIH3T3 tox: cytotoxicity in mouse NIH/3T3 fibroblasts; shares compounds with T cruzi growth-1; NIH/3T3 viability, CellTiter-Glo ATP luminescence, 90 h; cytotoxicity (signal decrease), % at 8.35 µM; hit rate 14% among 5,600;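 active = mean signal decrease across replicates above about 35% based on untreated-well scatter, with enough replicates individually passing, limit read from the data; inconclusive = no rule stated though some were filed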;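 also: 0% = median of neutral control wells and 100% = median of positive control wells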
3T3 cytotox 2: NIH/3T3 (mouse) viability loss; shares compounds with T cruzi growth-1; NIH/3T3 viability, CellTiter-Glo ATP luminescence, 90 h; inhibition, % at 24.9 µM; hit rate 56% among 5,600;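 active = mean loss of cell viability signal at or above a set limit, and enough replicates individually reaching it; inconclusive = meets only the mean limit or only the replicate share; inactive = meets neither condition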;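 also: 0% = median of neutral control wells and 100% = median of positive control wells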
The depositor's hits bear a star; ? = inconclusive; / = no result given; ! = not confirmed by another sample. Most compounds without a hit are left out; they make up all but 5.9% or so of the library.

SMILES	T cruzi growth-1	GASC1 inh	IDH1 mut inh	Pf Dd2 growth	T cruzi growth-2	T cruzi growth-3	NIH3T3 tox	3T3 cytotox 2
O=C(C[C@H]1CC[C@H]2[C@@H](COC[C@H](O)CN2Cc2ccc(Oc3ccccc3)cc2)O1)N1CCN(c2ccccc2)CC1	134*	0	/	-52	105*	44	7	38*
CC(C)Cc1ccc(C(C)C(=O)Nc2cccc(-c3cnco3)c2)cc1 (stereo unspecified)	/	/	1	/	/	/	/	/
C[C@H]1CN([C@@H](C)CO)S(=O)(=O)c2ccc(Br)cc2O[C@H]1CN(C)S(=O)(=O)c1ccc(F)cc1	106*	-4	-6	-9	106*	9	16	?
O=C(Nc1cccc(F)c1)N[C@@H]1CC[C@H](CCNS(=O)(=O)c2cccc(Cl)c2)O[C@H]1CO	115*	-2	-1	-88*	-27	-10	-20	-8
N#Cc1c(NC(=O)CCN2C(=O)c3ccccc3C2=O)sc2c1CCCC2	/	/	0	/	/	/	/	/
OCC1CCCN1CC1CC1 (stereo unspecified)	/	/	0	/	/	/	/	/
CCOC(=O)c1c(NC(=S)NC(C)C2CCCO2)sc2c1CCCC2 (stereo unspecified)	/	/	0	/	/	/	/	/
C[C@@H]1CN([C@H](C)CO)C(=O)Cc2cc(NC(=O)Nc3ccc(C(F)(F)F)cc3)ccc2O[C@@H]1CN(C)Cc1ccc(C(=O)Nc2ccccc2N)cc1	?	-1	0	-14	100*	106*	55*	97*
COc1ccccc1-c1ccc2c(c1)O[C@@H](CN(C)S(=O)(=O)c1ccc(F)cc1)[C@H](C)CN([C@@H](C)CO)S2(=O)=O	108*	-1	0	-82*	109*	79	27	?
C[C@@H]1CN([C@@H](C)CO)C(=O)c2cccc(NC(=O)Nc3ccc(C(F)(F)F)cc3)c2O[C@@H]1CN(C)C(=O)Nc1cccc2ccccc12	63	-1	0	-69	/	/	/	/
C[C@@H]1CN([C@H](C)CO)C(=O)c2cccc(NC(=O)C3CCOCC3)c2O[C@@H]1CN(C)Cc1ccc(C(=O)Nc2ccccc2N)cc1	81	-3	/	3	/	/	/	/
COc1ccc(NC(=O)Nc2ccc3c(c2)[C@H]2C[C@H](CC(=O)NCCc4ccccc4)O[C@@H](CO)[C@H]2O3)cc1	148*	-10	0	-58	105*	56	-12	-3
C[C@H](CO)N1C[C@H](C)[C@H](CN(C)S(=O)(=O)c2ccc(Cl)cc2)OCCCC[C@H](C)Oc2ccc(NC(=O)Nc3ccc4c(c3)OCO4)cc2C1=O	104*	-1	/	-69	103*	102*	-2	16
CC(C)CC#Cc1ccc2c(c1)O[C@@H](CN(C)Cc1cccnc1)[C@@H](C)CN([C@@H](C)CO)S2(=O)=O	108*	-1	10	/	108*	90	30	107*
C[C@H]1CN([C@@H](C)CO)C(=O)c2cccc(NS(=O)(=O)c3ccc(Cl)cc3)c2O[C@H]1CN(C)Cc1ccc(Oc2ccccc2)cc1	103	0	/	-22	/	/	/	/
O=C(C[C@@H]1CC[C@@H](NC(=O)Nc2ccccc2)[C@H](CO)O1)NCc1ccccn1	108*	0	0	10	-12	-4	-9	3
COc1ccc(NC(=O)Nc2ccc3c(c2)C(=O)N([C@H](C)CO)C[C@@H](C)[C@H](CN(C)S(=O)(=O)c2ccc(OC)cc2)OCCCC[C@H](C)O3)cc1	-14	0	-1	9	/	/	/	/
C[C@@H]1CN([C@@H](C)CO)C(=O)c2cccc(NC(=O)C3CCOCC3)c2O[C@H]1CN(C)Cc1ccc(C(=O)Nc2ccccc2N)cc1	107*	6	/	-67	105*	83	14	13
C[C@@H]1CCCCO[C@H](CN(C)C(=O)Nc2ccc(C(F)(F)F)cc2)[C@H](C)CN([C@@H](C)CO)C(=O)c2cc(NC(=O)Nc3ccc(C(F)(F)F)cc3)ccc2O1	116*	-1	/	-55	108*	113*	1	-18
O=C1c2cccc3cccc(c23)C(=O)N1CCCSc1n[nH]c(-c2ccc(Cl)cc2)n1	/	/	-1	/	/	/	/	/
C[C@@H]1CCCCO[C@H](CN(C)Cc2ccncc2)[C@@H](C)CN([C@H](C)CO)C(=O)c2cc(N(C)C)ccc2O1	108*!	21	4	2	59	-10	13	-1
C[C@@H]1CCCCO[C@@H](CN(C)C(=O)Nc2ccc(C(F)(F)F)cc2)[C@@H](C)CN([C@H](C)CO)C(=O)c2cc(NC(=O)NC3CCCCC3)ccc2O1	/	-1	-2	-64	/	/	/	/
CN1c2ccc(C#Cc3cccnc3)cc2[C@H]2[C@H](CCN2S(=O)(=O)c2ccc(F)cc2)[C@@H]1CO	103*	0	/	-64	98*	89	15	31*
C[C@@H]1CCCCO[C@H](CN(C)S(=O)(=O)c2ccc(Cl)cc2)[C@H](C)CN([C@@H](C)CO)C(=O)c2cc(NC(=O)Nc3ccc(C(F)(F)F)cc3)ccc2O1	86	6	3	-57	/	/	/	/
C[C@@H]1CN([C@H](C)CO)C(=O)c2cc(NC(=O)Nc3cccc4ccccc34)ccc2O[C@@H](C)CCCCO[C@@H]1CN(C)Cc1ccc2c(c1)OCO2	?	-3	1	-89*	98*	109*	31	38*
SMILES	T cruzi growth-1	GASC1 inh	IDH1 mut inh	Pf Dd2 growth	T cruzi growth-2	T cruzi growth-3	NIH3T3 tox	3T3 cytotox 2
CC(=O)N1CCCCN2[C@H](C1)[C@@H](c1ccc(C#Cc3ccccc3F)cc1)[C@@H]2CO	112*	0	/	-21	?	28	30	106*
CC(C)CC#Cc1ccc2c(c1)O[C@H](CN(C)CC1CC1)[C@H](C)CN([C@H](C)CO)S2(=O)=O	105*	-2	-1	-46	108*	63	13	106*
C[C@@H]1CCCCO[C@@H](CN(C)C(=O)Nc2ccc(F)cc2)[C@@H](C)CN([C@H](C)CO)C(=O)c2cc(NC(=O)Nc3cccc4ccccc34)ccc2O1	103*	-1	1	11	89	18	4	15
C[C@@H]1CN([C@H](C)CO)C(=O)c2cc(C#CC3CC3)cnc2O[C@@H]1CN(C)C(=O)Nc1ccccc1	107*	0	-5	-12	53	46	-5	20
CC(=O)N[C@H]1[C@H](O[C@H]2CC[C@@]3(C)C(CC[C@]4(C)C3CC=C3[C@@H]5CC(C)(C)CC[C@]5(C(=O)OC5OCC(O)C(O)C5O)C(O)C[C@]34C)C2(C)C)O[C@H](COC2OCC(O)C(OC3OCC(O)C(O)C3O)C2O)[C@@H](O[C@@H]2O[C@@H](C)[C@H](O)[C@@H](O)[C@H]2O[C@@H]2O[C@@H](C)[C@H](O)[C@@H](O)[C@H]2O)[C@@H]1O (stereo partly specified)	/	/	0	/	/	/	/	/
COc1ccc(C#Cc2cccc(-c3nc(C(=O)NCCCN4CCOCC4)cc4c3[C@@H](CCO)N(S(=O)C(C)(C)C)C4)c2)cc1OC (stereo partly specified)	62	-2	/	/	/	/	/	/
CC(NS(=O)(=O)c1ccc(Br)cc1)C(=O)Nc1ccccc1 (stereo unspecified)	/	/	0	/	/	/	/	/
CCOC(=O)c1ccc(NC(=O)CSc2nc3ccc(C)cc3[nH]2)cc1	/	/	0	/	/	/	/	/
